# Measurements published in ChEMBL document CHEMBL1687733, “Topoisomerase I gene mutations at F270 in the large subunit and N184 in the small subunit contribute to the resistance mechanism of the unicellular parasite Leishmania donovani towards 3,3'-diindolylmethane” (Antimicrob Agents Chemother, 2009).
# Activity calls are given as the source filed them.
# What was measured:
# [1] = test system: Leishmania donovani; experiment: Inhibition of recombinant drug-resistant Leishmania donovani LdDR50 topoisomerase 1b large subunit F270L mutant and small subunit N184S mutant-mediated relaxation of supercoiled pBluescript SK(+) DNA at up to 50 uM after 30 mins using ethidium bromide staining
# Summary of the method: (§1)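 Reconstituted recombinant enzyme (30 fmol) with 90 fmol supercoiled pBluescript SK(+) DNA (3:1 DNA:enzyme), 30 min at 37°C with DIM (1–50 μM for fully mutant enzyme; 10 μM for single-site mutants); 4% DMSO vehicle control. Products on 1% agarose, ethidium bromide (0.5 μg/ml) stained; supercoiled monomer band quantified.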
# [2] = test system: Leishmania donovani; experiment: Antimicrobial activity against wild type Leishmania donovani AG83 transfected with drug-resistant Leishmania donovani LdDR50 topoisomerase 1 F270Lmutant in large subunit assessed as inhibition of parasite growth at 20 uM after 24 hrs by MTT assay; type: functional; conditions: AG83, 24 h
# Summary of the method: (§2)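 WT promastigotes transfected by electroporation with mutant large-subunit (pXG-HYG, hygromycin selection) and/or small-subunit (pXG-GFP2+, G418 selection) topoisomerase I genes. Grown with DIM 1–20 μM for 24 h; MTT read-out, growth as % of optical density of untreated WT parasites.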
# [3] = test system: T1, DNA topoisomerase type IB small subunit (Leishmania donovani (strain BPK282A1)), E9B7X3 [N184S]; experiment: Inhibition of recombinant drug-resistant Leishmania donovani LdDR50 topoisomerase 1b small subunit N184S mutant-mediated religation of 14-mer/25-mer suicide DNA substrate at 20 uM […] by PAGE analysis
# T1 sequence (whole entry): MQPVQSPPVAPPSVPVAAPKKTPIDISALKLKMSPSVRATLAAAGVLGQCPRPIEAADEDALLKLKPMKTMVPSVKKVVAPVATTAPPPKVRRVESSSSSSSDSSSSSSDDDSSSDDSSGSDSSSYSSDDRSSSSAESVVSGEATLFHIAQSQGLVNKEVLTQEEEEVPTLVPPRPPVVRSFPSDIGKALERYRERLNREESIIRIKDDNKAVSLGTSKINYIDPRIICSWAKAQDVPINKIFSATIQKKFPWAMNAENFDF
# Summary of the method: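 5′-32P-labelled 14-mer annealed to 25-mer suicide substrate (5 nM) cleaved by 0.15 μM reconstituted enzyme at 23°C, ± 20 μM DIM. Complexes moved to 30°C for 2 min; religation started with 300-fold excess 11-mer acceptor for 30, 60, 120 s. Stopped with 1% SDS, trypsin-treated, 23-mer product resolved on sequencing gel.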
# [4] = target: DNA topoisomerase I (Leishmania donovani (strain BPK282A1), UniProt E9BRC0, F270L/K430N); experiment: Binding affinity to recombinant drug-resistant Leishmania donovani LdDR50 topoisomerase 1b large subunit F270L, K430N mutant after 24 hrs by equilibrium dialysis method
# Summary of the method: (§3)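 Recombinant His-tagged subunits expressed in E. coli BL21(DE3) pLysS, purified on Ni-NTA then phosphocellulose, reconstituted 1:1. Enzyme 200 μM with DIM 1–20 μM in 20 mM Tris-HCl pH 7.5, 50 mM NaCl, 10 mM MgCl2 for 30 min at 37°C, then dialysed (12–14 kDa cutoff) 24 h at 25°C. Free DIM measured by absorbance (ε 6.6 × 10^4 M−1); KD from saturation plot.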
# [5] = Binding affinity to recombinant drug-resistant Leishmania donovani LdDR50 topoisomerase 1b large subunit F270L, K430N mutant and small subunit N184S mutant after 24 hrs by equilibrium dialysis method; summary of the method: as §3
# [6] = test system: Leishmania donovani; experiment: Inhibition of recombinant drug-resistant Leishmania donovani LdDR50 topoisomerase 1b large subunit K430N mutant and small subunit N184S mutant-mediated relaxation of supercoiled pBluescript SK(+) DNA at up to 50 uM after 30 mins using ethidium bromide staining; summary of the method: as §1
# [7] = test system: Leishmania donovani; experiment: Inhibition of recombinant Leishmania donovani AG83 topoisomerase 1b-mediated religation of 14-mer/25-mer suicide DNA substrate at 20 uM after […] by PAGE analysis
# Summary of the method: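 For cleavage, the 5′-32P 14-mer/25-mer suicide substrate (5 nM) was incubated with 0.15 μM reconstituted enzyme at 23°C, with or without 20 μM DIM. Complexes were shifted to 30°C for 2 min. A 300-fold excess of 11-mer acceptor was added for 30, 60 and 120 s. Samples were stopped with 1% SDS, trypsinised, and run on a sequencing gel to read the 23-mer religated product.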
# [8] = test system: Leishmania donovani; experiment: Antimicrobial activity against wild type Leishmania donovani AG83 transfected with drug-resistant Leishmania donovani LdDR50 topoisomerase 1 F270L, K430N mutant in large subunit and N184S mutant in small subunit assessed as inhibition of parasite growth at 20 uM after 24 hrs by MTT assay; type: functional, organism-based; summary of the method: as §2
# [9] = test system: Leishmania donovani; experiment: Antimicrobial activity against wild type Leishmania donovani AG83 transfected with drug-resistant Leishmania donovani LdDR50 topoisomerase 1 K430N mutant in large subunit and N184S mutant in small subunit assessed as inhibition of parasite growth at 20 uM after 24 hrs by MTT assay; type: functional; conditions: AG83, 24 h; summary of the method: as §2
# [10] = test system: T2, DNA topoisomerase I (Leishmania donovani (strain BPK282A1)), E9BRC0 [F270L]; experiment: Effect on recombinant drug-resistant Leishmania donovani LdDR50 topoisomerase 1b large subunit F270L mutant-mediated cleavage of 25-mer duplex oligonucleotide at 20 uM after 30 mins by PAGE analysis
# T2 sequence (whole entry): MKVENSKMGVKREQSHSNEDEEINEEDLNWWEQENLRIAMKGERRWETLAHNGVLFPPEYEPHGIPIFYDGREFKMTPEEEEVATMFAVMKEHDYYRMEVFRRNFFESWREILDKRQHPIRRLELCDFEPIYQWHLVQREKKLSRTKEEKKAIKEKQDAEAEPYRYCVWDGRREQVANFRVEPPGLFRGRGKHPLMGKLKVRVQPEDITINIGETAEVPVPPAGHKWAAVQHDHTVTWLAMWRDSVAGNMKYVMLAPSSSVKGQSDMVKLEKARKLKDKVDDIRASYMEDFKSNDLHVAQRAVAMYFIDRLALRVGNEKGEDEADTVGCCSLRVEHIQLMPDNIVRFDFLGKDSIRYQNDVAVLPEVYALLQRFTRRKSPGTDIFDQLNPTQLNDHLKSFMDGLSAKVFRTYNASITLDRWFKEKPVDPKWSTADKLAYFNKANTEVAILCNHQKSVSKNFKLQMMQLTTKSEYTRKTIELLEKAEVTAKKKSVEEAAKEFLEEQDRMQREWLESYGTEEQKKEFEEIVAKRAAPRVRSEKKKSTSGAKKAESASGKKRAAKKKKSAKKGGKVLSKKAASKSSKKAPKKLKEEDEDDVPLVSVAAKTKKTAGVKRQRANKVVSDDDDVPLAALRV
# Summary of the method: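 5′-32P-labelled 25-mer duplex (10 nM) incubated with reconstituted mutant enzyme (0.2 μM, 20-fold molar excess) and DIM 5–20 μM for 30 min (Methods 37°C; legend 23°C). Stopped with SDS, trypsin-treated, resolved on 12% denaturing polyacrylamide-urea gel; cleaved 12-mer detected by autoradiography.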
# [11] = Binding affinity to Leishmania donovani small subunit of topoisomerase 1b
# [12] = test system: Leishmania donovani; experiment: Ratio of antimicrobial activity against drug-resistant Leishmania donovani LdDR50 to antimicrobial activity against wild type Leishmania donovani AG83; type: functional
# Summary of the method: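 Cells washed twice in PBS, MTT added for 4 h, acidified isopropanol stop for 20 min at room temperature, A570 read. Growth expressed as % of untreated WT OD; three experiments.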
# DNA topoisomerase I, sequence (E9BRC0 whole entry F270L/K430N): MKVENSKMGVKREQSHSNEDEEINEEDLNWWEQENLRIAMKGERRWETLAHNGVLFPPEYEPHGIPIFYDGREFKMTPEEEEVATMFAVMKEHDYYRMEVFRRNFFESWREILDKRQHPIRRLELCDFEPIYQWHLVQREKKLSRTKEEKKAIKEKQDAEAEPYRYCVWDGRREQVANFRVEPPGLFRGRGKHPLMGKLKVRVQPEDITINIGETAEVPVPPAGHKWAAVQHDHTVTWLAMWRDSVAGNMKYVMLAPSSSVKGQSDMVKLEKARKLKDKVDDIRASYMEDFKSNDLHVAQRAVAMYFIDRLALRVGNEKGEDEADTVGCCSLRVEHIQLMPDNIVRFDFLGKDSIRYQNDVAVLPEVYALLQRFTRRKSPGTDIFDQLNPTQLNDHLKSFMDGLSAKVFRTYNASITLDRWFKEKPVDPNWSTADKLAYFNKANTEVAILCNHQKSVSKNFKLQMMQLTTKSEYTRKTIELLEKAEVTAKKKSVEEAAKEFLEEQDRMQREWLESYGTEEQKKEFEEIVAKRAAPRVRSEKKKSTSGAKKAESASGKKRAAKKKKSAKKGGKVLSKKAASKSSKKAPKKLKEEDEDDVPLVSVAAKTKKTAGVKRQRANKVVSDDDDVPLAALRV
compound,measurement,setting,value
c1ccc2c(Cc3c[nH]c4ccccc34)c[nH]c2c1 [ARUNDINE],inhibition,[1],inactive
same,inhibition at 20 µM,[2],34%
same,inhibition,[3],Active
same,Kd,[4],760 µM
same,Kd,[5],240 µM
same,inhibition,[6],Active
same,inhibition,[7],Active
same,Activity,[8],inactive
same,inhibition at 20 µM,[9],86%
same,Activity,[10],inactive
same,Kd,[11],0.05 µM
same,Ratio,[12],42
